According to ChEMBL document CHEMBL1156597, “Structure-activity relationship of kahalalide F synthetic analogues” (J Med Chem, 2008):

Columns and labels:
K562 = assay: Cytotoxicity against human K562 cells after 48 hrs by SRB assay; assay type: functional; conditions: K562, 48 h; for CC50: read-out: LC50 (the source's name)
Procedure, shortened: (§1)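 Cells grown in RPMI 1640 with 10% FBS and penicillin/streptomycin at 37 °C and 5% CO₂, trypsinized, then seeded at 5 × 10³/well. After 18 h drug-free attachment, samples in DMSO/EtOH/PBS (0.5:0.5:99) were added for 48 h continuous exposure. Cells were fixed with cold TCA (1 h, 4 °C) and stained with SRB (10 min). Tris-solubilized stain read at 490 nm. Triplicate wells, mean ± SD; GI₅₀ derived.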

HeLa = assay: Cytotoxicity against human HeLa cells after 48 hrs by SRB assay; assay type: functional; conditions: for CC50: read-out: LC50 (the source's name); procedure, shortened: as §1
LoVo [1] = assay: Cytotoxicity against human doxorubicin resistant LoVo cells after 48 hrs by SRB assay; assay type: functional; conditions: for CC50: read-out: LC50 (the source's name); procedure, shortened: as §1
LoVo [2] = assay: Cytotoxicity against human LoVo cells after 48 hrs by SRB assay; assay type: functional; conditions: for CC50: read-out: LC50 (the source's name)
[3] = Cytotoxicity against human IGROV cells after 48 hrs by SRB assay; assay type: functional; conditions: for CC50: read-out: LC50 (the source's name); procedure, shortened: as §1
A549 = assay: Cytotoxicity against human A549 cells after 48 hrs by SRB assay; assay type: functional, cell-based; conditions: Homo sapiens, A549, 48 h; for GI50: read-out: GI50; procedure, shortened: as §1
SK-BR-3 = assay: Cytotoxicity against human SKBR3 cells after 48 hrs by SRB assay; assay type: functional; conditions: SK-BR-3, 48 h; for GI50: read-out: GI50; for CC50: read-out: LC50 (the source's name); procedure, shortened: as §1
LNCaP = assay: Cytotoxicity against human LNcaP cells after 48 hrs by SRB assay; assay type: functional; conditions: for CC50: read-out: LC50 (the source's name); procedure, shortened: as §1
[4] = Cytotoxicity against human HeLa-APL cells after 48 hrs by SRB assay; assay type: functional; procedure, shortened: as §1
DU-145 = assay: Cytotoxicity against human DU145 cells after 48 hrs by SRB assay; assay type: functional, cell-based; conditions: Homo sapiens, DU-145, 48 h; for CC50: read-out: LC50 (the source's name); procedure, shortened: as §1
SK-MEL-28 = assay: Cytotoxicity against human SK-MEL-28 cells after 48 hrs by SRB assay; assay type: functional, cell-based; conditions: Homo sapiens, SK-MEL-28, 48 h; for GI50: read-out: GI50; for CC50: read-out: LC50 (the source's name); procedure, shortened: as §1
PANC-1 = assay: Cytotoxicity against human PANC1 cells after 48 hrs by SRB assay; assay type: functional; conditions: PANC-1, 48 h; for CC50: read-out: LC50 (the source's name); procedure, shortened: as §1
HT-29 = assay: Cytotoxicity against human HT29 cells after 48 hrs by SRB assay; assay type: functional, cell-based; conditions: Homo sapiens, HT-29, 48 h; for CC50: read-out: LC50 (the source's name); procedure, shortened: as §1
[5] = Cytotoxicity against human IGROV-ET cells after 48 hrs by SRB assay; assay type: functional; conditions: for CC50: read-out: LC50 (the source's name); procedure, shortened: as §1

| Structure (SMILES) | CC50 (K562) [µM] | CC50 (HeLa) [µM] | GI50 (LoVo [1]) [µM] | TGI (LoVo [1]) [µM] | CC50 (LoVo [1]) [µM] | GI50 (LoVo [2]) [µM] | TGI (LoVo [2]) [µM] | CC50 (LoVo [2]) [µM] | CC50 [3] [µM] | LC50 (A549) [µM] | TGI (A549) [µM] | GI50 (A549) [µM] | TGI (SK-BR-3) [µM] | GI50 (SK-BR-3) [µM] | CC50 (SK-BR-3) [µM] | GI50 (LNCaP) [µM] | TGI (LNCaP) [µM] | CC50 (LNCaP) [µM] | GI50 [4] [µM] | LC50 (concentration giving 50% net cell kill) [4] [µM] | further results |
| --- | --- | --- | --- | --- | --- | --- | --- | --- | --- | --- | --- | --- | --- | --- | --- | --- | --- | --- | --- | --- | --- |
| C/C=C1\NC(=O)[C@H](Cc2ccccc2)NC(=O)[C@@H](C(C)C)NC(=O)[C@@H]([C@H](C)CC)NC(=O)[C@H](NC(=O)[C@H](NC(=O)[C@H](CCCN)NC(=O)[C@H]2CCCN2C(=O)[C@H](NC(=O)[C@@H](NC(=O)[C@@H](NC(=O)[C@H](NC(=O)CC[C@H](C)CC)C(C)C)[C@@H](C)O)C(C)C)C(C)C)[C@H](C)CC)[C@H](C)OC(=O)[C@H](C(C)C)NC1=O | 1.93 | 0.971 | 0.69 | 1.04 | 1.66 | 0.69 | 1.18 | 1.89 | 0.551 | 1.36 | 1.42 | 1.48 | 0.425 | 0.469 | 0.383 | 1.47 | 1.29 | 1.13 | 1.42 | 1.24 | GI50 (K562): 2.18 µM; TGI (K562): 1.93 µM; GI50 [3]: 0.776 µM; GI50 ([3]; read-out: GI50): 1.52 µM; TGI [4]: 1.42 µM; TGI (DU-145): 1.27 µM; GI50 (DU-145; read-out: GI50): 1.44 µM; CC50 (DU-145): 1.13 µM; TGI (SK-MEL-28): 1.27 µM; GI50 (SK-MEL-28): 1.37 µM; CC50 (SK-MEL-28): 1.16 µM; CC50 (PANC-1): 1.64 µM; CC50 (HT-29): 0.668 µM; GI50 [5]: 0.92 µM; GI50 ([5]; read-out: GI50): 1.9 µM; CC50 [5]: 0.614 µM |
| C=C1NC(=O)[C@H](Cc2ccccc2)NC(=O)[C@@H](C(C)C)NC(=O)[C@@H]([C@H](C)CC)NC(=O)[C@H](NC(=O)[C@H](NC(=O)[C@H](CCCN)NC(=O)[C@H]2CCCN2C(=O)[C@H](NC(=O)[C@@H](NC(=O)[C@@H](NC(=O)[C@H](NC(=O)CCCC(C)C)C(C)C)[C@@H](C)O)C(C)C)C(C)C)[C@H](C)CC)[C@H](C)OC(=O)[C@H](C(C)C)NC1=O | 1.95 | 0.646 | 0.393 | 3.72 | 0.235 | 0.309 | 0.318 | 0.295 | 0.334 | 1.07 | 1.14 | 1.2 | 0.412 | 0.458 | 0.36 | 1.44 | 1.86 | 1.41 | 0.893 | 0.791 | GI50 (K562): 2.47 µM; TGI (K562): 3.01 µM; GI50 [3]: 0.442 µM; GI50 ([3]; read-out: GI50): 0.63 µM; TGI [4]: 0.842 µM; GI50 (DU-145): 0.901 µM; GI50 (DU-145; read-out: GI50): 1.11 µM; CC50 (DU-145): 0.73 µM; TGI (SK-MEL-28): 1.13 µM; GI50 (SK-MEL-28): 1.1 µM; CC50 (SK-MEL-28): 1.16 µM; CC50 (PANC-1): 1.79 µM; GI50 (HT-29): 0.638 µM; TGI (HT-29): 0.804 µM; CC50 (HT-29): 0.612 µM; GI50 [5]: 0.366 µM; GI50 ([5]; read-out: GI50): 0.349 µM; CC50 [5]: 0.392 µM |
| C/C=C1\NC(=O)[C@H](Cc2c[nH]c3ccccc23)NC(=O)[C@@H](C(C)C)NC(=O)[C@@H]([C@H](C)CC)NC(=O)[C@H](NC(=O)[C@H](NC(=O)[C@H](CCCN)NC(=O)[C@H]2CCCN2C(=O)[C@H](NC(=O)[C@@H](NC(=O)[C@@H](NC(=O)[C@H](NC(=O)CCCC(C)C)C(C)C)[C@@H](C)O)C(C)C)C(C)C)[C@H](C)CC)[C@H](C)OC(=O)[C@H](C(C)C)NC1=O | 2.55 | 0.935 | 0.507 | 0.659 | 1.47 | 0.628 | 0.957 | 1.43 | 0.0574 | 1.38 | 1.49 | 1.61 | 0.383 | 0.345 | 0.425 | 2.06 | 1.61 | 1.4 | 1.36 | 0.975 | GI50 (K562): 4.84 µM; TGI (K562): 4.7 µM; GI50 (HeLa): 1.36 µM; TGI (HeLa): 1.13 µM; GI50 [3]: 0.0718 µM; GI50 ([3]; read-out: GI50): 0.0875 µM; TGI [4]: 1.15 µM; GI50 (DU-145): 0.823 µM; GI50 (DU-145; read-out: GI50): 0.832 µM; CC50 (DU-145): 0.785 µM; CC50 (SK-MEL-28): 1.39 µM; CC50 (PANC-1): 2.39 µM; GI50 (HT-29): 1.05 µM; TGI (HT-29): 1.51 µM; CC50 (HT-29): 1.19 µM; GI50 [5]: 0.439 µM; GI50 ([5]; read-out: GI50): 0.461 µM; CC50 [5]: 0.418 µM |
| C/C=C1\NC(=O)[C@H](Cc2ccccc2)NC(=O)[C@@H](C(C)C)NC(=O)[C@@H](C(C)C)NC(=O)[C@H](NC(=O)[C@H](NC(=O)[C@H](CCCN)NC(=O)[C@H]2CCCN2C(=O)[C@H](NC(=O)[C@@H](NC(=O)[C@@H](NC(=O)[C@H](NC(=O)CCCC(C)C)C(C)C)[C@@H](C)O)C(C)C)C(C)C)C(C)C)[C@H](C)OC(=O)[C@H](C(C)C)NC1=O | 2.5 | 1.12 | 1.43 | 1.67 | 1.94 | 2.46 | 2.46 | 2.48 | 0.762 | 2 | 3.79 | 2.4 | 2.31 | 2.12 | 1.45 | 2.34 | 1.96 | 1.16 | 2.73 | 1.69 | GI50 (HeLa): 1.4 µM; TGI (HeLa): 1.26 µM; TGI [4]: 2.79 µM; TGI (DU-145): 1.18 µM; GI50 (DU-145; read-out: GI50): 1.36 µM; CC50 (DU-145): 1.02 µM; TGI (SK-MEL-28): 1.65 µM; GI50 (SK-MEL-28): 1.64 µM; CC50 (SK-MEL-28): 1.66 µM; GI50 (PANC-1): 4.71 µM; TGI (PANC-1): 3.91 µM; CC50 (PANC-1): 2.19 µM; GI50 (HT-29): 2.5 µM; TGI (HT-29): 2.81 µM; CC50 (HT-29): 3.16 µM; CC50 [5]: 0.719 µM |
